These results are taken from ChEMBL document CHEMBL1800019, “Highly potent activity of (1R,2R,6S)-3-methyl-6-(prop-1-en-2-yl)cyclohex-3-ene-1,2-diol in animal models of Parkinson's disease” (2011).

Activity calls are given as the source filed them. The rule behind the calls is not given here.

Assay [1] deals with Rattus norvegicus. The experiment in a line: Antiparkinsonian effect against MPTP-induced hypokinesia in Wistar rat assessed as number of upright postures at 10 mg/kg, po administered 30 days post 20 mg/kg, ip MPTP challenge measured on 30th day 2 hrs post compound administration for 2 mins (reference value: 14.6 +/- 1.8 upright postures). It is filed as functional.
For assay [2], the system named is Rattus norvegicus. The experiment in a line: Antiparkinsonian effect against MPTP-induced hypokinesia in Wistar rat assessed as time of locomotory activity at 10 mg/kg, po administered 30 days post 20 mg/kg, ip MPTP challenge measured on 30th day 2 hrs post compound administration for 2 mins (reference value: 69.7 +/- 2.1s). The class given is functional.
Assay [3] relates to Rattus norvegicus. The experiment in a line: Antiparkinsonian effect against MPTP-induced hypokinesia in Wistar rat assessed as number of locomotory acts at 10 mg/kg, po administered 30 days post 40 mg/kg, ip MPTP challenge measured on 30th day 2 hrs post compound administration for 2 mins (reference value: 80.3 +/- 2.5 locomotor acts).
For assay [4], the system named is Rattus norvegicus. The experiment in a line: Antiparkinsonian effect against MPTP-induced hypokinesia in Wistar rat assessed as movement distance at 10 mg/kg, po administered 30 days post 20 mg/kg, ip MPTP challenge measured on 30th day 2 hrs post compound administration for 2 mins (reference value: 367 +/- 21.2 cm). The class given is functional.
Assay [5] has as its system Rattus norvegicus. The assay is described as follows: Antiparkinsonian effect against MPTP-induced hypokinesia in Wistar rat assessed as number of holes explored at 10 mg/kg, po administered 30 days post 20 mg/kg, ip MPTP challenge measured on 30th day 2 hrs post compound administration for 2 mins (reference value: 4.6 +/- 0.9 holes explored). The class given is functional.

Assay [6] has as its system Mus musculus. The experiment in a line: Antiparkinsonian effect against MPTP-induced hypokinesia in C57/BL6 mouse assessed as number of holes explored at 20 mg/kg, po administered 15 mins after 30 mg/kg, ip MPTP challenge measured after 1.5 hrs of compound administration for 2 mins (reference value: 15.6 +/- 3.3 holes explored). It is filed as functional, C57Bl/6. In short, it runs like this:
(§1)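 Male C57BL/6 mice (25–30 g) were given MPTP 0.17 mmol/kg (30 mg/kg) ip and, 15 min later, test agent 0.12 mmol/kg (20 mg/kg) po. Controls received saline. An open-field test (Tru Scan) was run 1.5 h after MPTP for 2 min, recording acts, locomotion time, distance, speed, upright postures and explored holes.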

For assay [7], the system named is Mus musculus. The assay is described as follows: Antiparkinsonian effect against MPTP-induced hypokinesia in C57/BL6 mouse assessed as time of locomotory activity at 20 mg/kg, po administered 15 mins after 30 mg/kg, ip MPTP challenge measured after 1.5 hrs of compound administration for 2 mins (reference value: 58.3 +/- 3.9 sec). It is filed as functional, C57Bl/6. A digest of the protocol:
as §1

Assay [8] relates to Mus musculus. The assay is described as follows: Antiparkinsonian effect against MPTP-induced hypokinesia in C57/BL6 mouse assessed as number of upright postures at 20 mg/kg, po administered 15 mins after 30 mg/kg, ip MPTP challenge measured after 1.5 hrs of compound administration for 2 mins (reference value: 6.5 +/- 1.3 upright postures). The class given is functional, C57Bl/6. A digest of the protocol:
as §1

The subject of assay [9] is Mus musculus. The assay is described as follows: Antiparkinsonian effect against MPTP-induced hypokinesia in C57/BL6 mouse assessed as number of locomotory acts at 20 mg/kg, po administered 15 mins after 30 mg/kg, ip MPTP challenge measured after 1.5 hrs of compound administration for 2 mins (reference value: 84.1 +/- 1.9 locomotor acts). It is filed as functional, C57Bl/6. A digest of the protocol: as §1

In assay [10] the test system is Mus musculus. The experiment in a line: Antiparkinsonian effect against MPTP-induced hypokinesia in C57/BL6 mouse assessed as movement distance at 20 mg/kg, po administered 15 mins after 30 mg/kg, ip MPTP challenge […] for 2 mins (reference value: 276.8 +/- 27.8 cm). It is filed as functional, C57Bl/6.
For assay [11], the system named is Mus musculus. The assay is described as follows: Antiparkinsonian effect against MPTP-induced hypokinesia in C57/BL6 mouse assessed as movement speed at 20 mg/kg, po administered 15 mins after 30 mg/kg, ip MPTP challenge measured after 1.5 hrs of compound administration for 2 mins (reference value: 2.3 +/- 0.2 cm/s). It is filed as functional, C57Bl/6. In short, it runs like this: as §1

Assay [12] relates to Rattus norvegicus. The experiment in a line: Antiparkinsonian effect against MPTP-induced hypokinesia in Wistar rat assessed as time of locomotory activity at 20 mg/kg, po administered 30 days post 40 mg/kg, ip MPTP challenge measured on 30th day 2 hrs post compound administration for 2 mins (reference value: 69.7 +/- 2.1 sec).
The test system of assay [13] is Mus musculus. The assay is described as follows: Antiparkinsonian effect against MPTP-induced hypokinesia in C57/BL6 mouse assessed as time of locomotory activity at 20 mg/kg, po administered 24 hrs after 4 X 20 mg/kg, ip MPTP challenge measured after 2 hrs of compound administration for 2 mins (reference value: 90.0 +/- 1.4 sec). It is filed as functional, C57Bl/6.

In assay [14] the test system is Rattus norvegicus. The experiment in a line: Inhibition of haloperidol-induced catalepsy in Wistar rat at 20 mg/kg, po administered 10 mins before haloperidol challenge measured for 30 to 240 mins. The class given is functional, organism-based. The arrangement: dose 20 mg/kg. In short, it runs like this: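 Male Wistar rats (six per group) were dosed po with 0.12 mmol/kg (20 mg/kg), and 10 min later received haloperidol 4.0 μmol/kg (1.5 mg/kg) ip in saline. Controls received haloperidol only. Immobility time on parallel bars was recorded at 30, 60, 120, 180 and 240 min at rt. Total catalepsy duration and % cataleptic animals were scored.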

Assay [15] relates to Rattus norvegicus. The experiment in a line: Antiparkinsonian effect against MPTP-induced hypokinesia in Wistar rat assessed as number of holes explored at 20 mg/kg, po administered 30 days post ip MPTP challenge measured on 30th day 2 hrs post compound administration for 2 mins (reference value: 4.6 +/- 0.9 holes explored).
The subject of assay [16] is Mus musculus. The experiment in a line: Antiparkinsonian effect against MPTP-induced hypokinesia in C57/BL6 mouse assessed as number of upright postures at 20 mg/kg, po administered 24 hrs after 4 X 20 mg/kg, ip MPTP challenge measured after 2 hrs of compound administration for 2 mins (reference value: 24.9 +/- 3.3 upright postures). It is filed as functional, C57Bl/6.

The subject of assay [17] is Mus musculus. The assay is described as follows: Antiparkinsonian effect against MPTP-induced hypokinesia in C57/BL6 mouse assessed as number of locomotory acts at 20 mg/kg, po administered 24 hrs after 4 X 20 mg/kg, ip MPTP challenge measured after 2 hrs of compound administration for 2 mins (reference value: 73.3 +/- 2.3 locomotor acts). The class given is functional, C57Bl/6.

Assay [18] deals with Mus musculus. The experiment in a line: Antiparkinsonian effect against MPTP-induced hypokinesia in C57/BL6 mouse assessed as number of holes explored at 20 mg/kg, po administered 24 hrs after 4 X 20 mg/kg, ip MPTP challenge measured after 2 hrs of compound administration for 2 mins (reference value: 4.1 +/- 1.1 holes explored). The class given is functional, C57Bl/6.
Assay [19] concerns Mus musculus. The experiment in a line: Antiparkinsonian effect against MPTP-induced hypokinesia in C57/BL6 mouse assessed as movement distance at 20 mg/kg, po administered 24 hrs after 4 X 20 mg/kg, ip MPTP challenge measured after 2 hrs of compound administration for 2 mins (reference value: 556.7 +/- 19.6 cm). It is filed as functional, C57Bl/6.
Assay [20] relates to Mus musculus. The assay is described as follows: Antiparkinsonian effect against MPTP-induced hypokinesia in C57/BL6 mouse assessed as movement speed at 20 mg/kg, po administered 24 hrs after 4 X 20 mg/kg, ip MPTP challenge measured after 2 hrs of compound administration for 2 mins (reference value: 4.6 +/- 0.2 cm/s). It is filed as functional, C57Bl/6.
The test system of assay [21] is Rattus norvegicus. The assay is described as follows: Antiparkinsonian effect against MPTP-induced hypokinesia in Wistar rat assessed as number of locomotory acts at 20 mg/kg, po administered 30 days post 20 mg/kg, ip MPTP challenge measured on 30th day 2 hrs post compound administration for 2 mins (reference value: 80.3 +/- 2.5 locomotor acts). The class given is functional.

Assay [22] concerns Rattus norvegicus. The assay is described as follows: Antiparkinsonian effect against MPTP-induced hypokinesia in Wistar rat assessed as number of upright postures at 20 mg/kg, po administered 30 days post 40 mg/kg, ip MPTP challenge measured on 30th day 2 hrs post compound administration for 2 mins (reference value: 14.6 +/- 1.8 upright postures).
The subject of assay [23] is Rattus norvegicus. The experiment in a line: Antiparkinsonian effect against MPTP-induced hypokinesia in Wistar rat assessed as movement distance at 20 mg/kg, po administered 30 days post ip MPTP challenge measured on 30th day 2 hrs post compound administration for 2 mins (reference value: 367 +/- 21.2 cm).
Assay [24] deals with Rattus norvegicus. The experiment in a line: Antiparkinsonian effect against MPTP-induced hypokinesia in Wistar rat assessed as movement speed at 20 mg/kg, po administered 30 days post ip MPTP challenge measured on 30th day 2 hrs post compound administration for 2 mins (reference value: 3.0 +/- 0.2 cm/s).

As for `N[C@@H](Cc1ccc(O)c(O)c1)C(=O)O` [LEVODOPA], the Activity with Rattus norvegicus [1] was determined as 9.6; with Rattus norvegicus [3], 86; in the assay with Rattus norvegicus [4], 316.8 cm; with Rattus norvegicus [5], 4.6. Also, the Time in the assay on Rattus norvegicus [2] is reported as 65.1 s.

As to `C=C(C)[C@@H]1CC=C(C)[C@H](O)[C@H]1O`, the Activity in the assay on Mus musculus [6] stood at 8.1; in the assay with Mus musculus [8], 10.3; with Mus musculus [9], 77.4; with Mus musculus [11], 2.1 cm/s. Also, the Time in the assay on Mus musculus [7] is given as 55.7 s. In addition, the Movement distance in the assay on Mus musculus [10] was 253.3 cm.

With `C=C(C)[C@H]1CC=C(C)[C@@H](O)[C@H]1O`, the Activity in the assay on Mus musculus [6] turned out to be 8.1; with Mus musculus [8], 7.9; in the assay with Mus musculus [9], 82.4; in the assay with Mus musculus [11] it was 2.1 cm/s. The Time in the assay with Mus musculus [7] was found to be 56.6 s. For the same compound, the Movement distance in the assay on Mus musculus [10] is recorded as 257.7 cm.

`C=C(C)[C@H]1CC=C(C)[C@H](O)[C@@H]1O`: the Activity came to 14.4 in the assay with Mus musculus [6], 3.1 in the assay on Mus musculus [8], 80.2 in the assay with Mus musculus [9] and 1.2 cm/s in the assay with Mus musculus [11]. For the same compound, the Time in the assay on Mus musculus [7] was 55.6 s. Moreover, the Movement distance with Mus musculus [10] is 245.9 cm.

For `C=C(C)[C@H]1CC=C(C)[C@H](O)[C@H]1O`, the Activity is given as 4.4 in the assay with Mus musculus [6], 2.5 in the assay with Mus musculus [8], 57.9 in the assay on Mus musculus [9] and 1.1 cm/s in the assay with Mus musculus [11]. Besides, the Time in the assay on Mus musculus [7] amounted to 34.9 s. Besides, in the assay with Mus musculus [10], the Movement distance worked out at 147.8 cm.

With `C=C(C)[C@H]1CC=C(C)[C@@H](O)[C@@H]1O`, the Activity in the assay on Mus musculus [6] stood at 3.9; with Mus musculus [8], 4.7; in the assay on Mus musculus [9], 65.5; in the assay on Mus musculus [11], 1.3 cm/s. The Time in the assay with Mus musculus [7] stood at 46.9 s. The Movement distance in the assay on Mus musculus [10] came out at 158.8 cm.

On to `C=C(C)[C@@H]1CC=C(C)[C@H](O)[C@@H]1O`, for which the Activity with Mus musculus [6] turned out to be 0.9; in the assay with Mus musculus [8] it was 1.7; with Mus musculus [9], 28.5; with Mus musculus [11] it was 0.4 cm/s. Besides, the Time in the assay on Mus musculus [7] is listed as 15 s. Also, the Movement distance in the assay on Mus musculus [10] amounted to 55.9 cm.

With `C=C(C)[C@@H]1CC=C(C)[C@@H](O)[C@@H]1O`, the Time with Rattus norvegicus [12] turned out to be 62.6 s; with Mus musculus [13], 74.8 s; in the assay on Mus musculus [7] it was 64 s. Besides, the inhibition result in the assay with Rattus norvegicus [14] was “Active”. The Activity is 4.3 in the assay with Rattus norvegicus [15]; 13.1 in the assay with Mus musculus [6]; 14.8 in the assay on Mus musculus [16]; 80.5 in the assay with Mus musculus [17]; 6.5 in the assay on Mus musculus [18]; 3.2 in the assay with Mus musculus [8]. Also, the Activity in the assay on Mus musculus [9] is on record as 78.6; with Mus musculus [19], 439.6 cm; in the assay on Mus musculus [20], 3.6 cm/s; with Rattus norvegicus [21], 81.9; with Mus musculus [11] it was 2.7 cm/s; in the assay with Rattus norvegicus [22], 10.7. In addition, the Activity in the assay on Rattus norvegicus [23] was found to be 305.6 cm; in the assay with Rattus norvegicus [24] it was 2.5 cm/s. Further, the Movement distance in the assay with Mus musculus [10] amounted to 332.6 cm.

As for `C=C(C)[C@@H]1CC=C(C)[C@@H](O)[C@H]1O`, the Activity in the assay with Mus musculus [6] came out at 3.5; in the assay on Mus musculus [8], 4; in the assay with Mus musculus [9], 64.9; in the assay with Mus musculus [11], 1.7 cm/s. The Time in the assay on Mus musculus [7] came out at 45.5 s. Further, the Movement distance in the assay with Mus musculus [10] is reported as 212.4 cm.
